Experimental data from ChEMBL document CHEMBL1158589, “Benzimidazole and imidazole inhibitors of histone deacetylases: Synthesis and biological activity” (Bioorg Med Chem Lett, 2010).

test system: PC-3; test: Cytotoxicity against human PC3 cells assessed as NADH level after 72 hrs by MTS cells; assay type: functional, cell-based; details: PC-3, 72 h
Procedure, shortened: (§1)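 Human A549 lung, HL60 leukemia and PC3 prostate cancer lines incubated with compound for 72 h. Viability read by MTS colorimetric assay from remaining NADH; EC50 calculated; mean of at least two experiments.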

SMILES	EC50
Cc1nc(-c2cccc(/C=C/C(=O)NO)c2)n([C@@H]2CCCN(C)C2)c1-c1ccccc1	100 nM
O=C(/C=C/c1cccc(-c2nc3ccccc3n2CCN2CCCC2)c1)NO	600 nM
CCN1CCC[C@@H](n2c(-c3cccc(/C=C/C(=O)NO)c3)nc(-c3ccccc3)c2C)C1	50 nM
C[C@@H](c1ccccc1)n1c(-c2cccc(/C=C/C(=O)NO)c2)nc2ccccc21	16000 nM
CN1CCCC(n2c(-c3cccc(/C=C/C(=O)NO)c3)nc3ccccc32)C1 (racemic)	100 nM
O=C(/C=C/c1cccc(-c2nc3ccccc3n2CCCc2ccccc2)c1)NO	4000 nM
O=C(/C=C/c1cccc(-c2nc3ccccc3n2CCN2CCOCC2)c1)NO	5000 nM
Cc1c(-c2ccccc2)nc(-c2cccc(/C=C/C(=O)NO)c2)n1CCc1ccccc1	300 nM
COc1ccc(-n2c(-c3cccc(/C=C/C(=O)NO)c3)nc3ccccc32)cc1	1200 nM
C[C@H](c1ccccc1)n1c(-c2cccc(/C=C/C(=O)NO)c2)nc2ccccc21	10000 nM
CCN1CCCC(n2c(-c3cccc(/C=C/C(=O)NO)c3)nc3ccccc32)C1 (racemic)	100 nM
Cc1c(-c2ccccc2)nc(-c2cccc(/C=C/C(=O)NO)c2)n1CCN1CCOCC1	1000 nM
Cc1c(-c2ccccc2)nc(-c2cccc(/C=C/C(=O)NO)c2)n1[C@@H]1CCCN(C(C)C)C1	100 nM

target: T1, Protein deacetylase HDAC6 (Homo sapiens, UniProt Q9UBN7); test: Inhibition of human recombinant HDAC6; details: not given
T1 sequence (Q9UBN7 whole entry): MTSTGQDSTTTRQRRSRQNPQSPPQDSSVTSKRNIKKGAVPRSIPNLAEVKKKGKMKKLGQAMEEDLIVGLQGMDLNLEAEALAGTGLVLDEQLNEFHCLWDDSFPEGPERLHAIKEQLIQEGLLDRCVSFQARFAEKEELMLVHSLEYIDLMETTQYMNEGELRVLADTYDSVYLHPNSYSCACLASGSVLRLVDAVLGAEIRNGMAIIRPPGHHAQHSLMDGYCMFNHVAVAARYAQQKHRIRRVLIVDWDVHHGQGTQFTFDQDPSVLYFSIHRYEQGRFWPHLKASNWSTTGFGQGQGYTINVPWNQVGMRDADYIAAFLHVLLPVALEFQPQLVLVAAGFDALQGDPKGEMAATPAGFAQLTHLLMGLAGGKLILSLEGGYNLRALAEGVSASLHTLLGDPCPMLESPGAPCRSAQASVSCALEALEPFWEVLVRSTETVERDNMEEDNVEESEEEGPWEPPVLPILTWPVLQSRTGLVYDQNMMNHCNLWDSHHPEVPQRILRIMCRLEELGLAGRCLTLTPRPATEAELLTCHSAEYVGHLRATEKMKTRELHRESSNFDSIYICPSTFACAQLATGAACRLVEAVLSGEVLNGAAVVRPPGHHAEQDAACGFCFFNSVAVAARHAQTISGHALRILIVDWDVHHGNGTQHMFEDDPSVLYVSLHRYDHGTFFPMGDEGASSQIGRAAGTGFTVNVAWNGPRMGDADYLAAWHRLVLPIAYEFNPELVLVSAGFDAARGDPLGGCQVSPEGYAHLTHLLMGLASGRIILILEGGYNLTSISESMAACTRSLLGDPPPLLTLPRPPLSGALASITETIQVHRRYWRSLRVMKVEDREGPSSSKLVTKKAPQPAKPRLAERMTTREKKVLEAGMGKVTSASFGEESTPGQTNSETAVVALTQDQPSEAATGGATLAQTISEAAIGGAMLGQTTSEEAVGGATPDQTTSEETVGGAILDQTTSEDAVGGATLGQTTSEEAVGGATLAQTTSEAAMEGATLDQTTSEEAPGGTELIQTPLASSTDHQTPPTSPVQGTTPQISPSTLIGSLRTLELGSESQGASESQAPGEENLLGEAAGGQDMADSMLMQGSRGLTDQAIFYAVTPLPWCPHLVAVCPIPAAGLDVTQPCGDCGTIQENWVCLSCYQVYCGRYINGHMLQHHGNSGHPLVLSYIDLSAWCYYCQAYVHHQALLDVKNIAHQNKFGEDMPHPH
Procedure, shortened: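 Purified recombinant human HDAC-2 or HDAC-6 at known enzyme concentration with tBOC(Ac)-Lys-AMC as substrate. IC50 is the mean of at least three experiments.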

SMILES	IC50
CCN1CCC[C@@H](n2c(C)nc(C)c2-c2cccc(/C=C/C(=O)NO)c2)C1	400 nM
Cc1nc(C)n(CCc2ccccc2)c1-c1cccc(/C=C/C(=O)NO)c1	120 nM
Cc1nc(-c2cccc(/C=C/C(=O)NO)c2)n([C@@H]2CCCN(C)C2)c1-c1ccccc1	79 nM
Cc1nc(-c2ccccc2)n(CCc2ccccc2)c1-c1cccc(/C=C/C(=O)NO)c1	79 nM
CCN1CCC[C@@H](n2c(Cc3ccccc3)nc(C)c2-c2cccc(/C=C/C(=O)NO)c2)C1	500 nM
CCN1CCC[C@@H](n2c(-c3cccc(/C=C/C(=O)NO)c3)nc(-c3ccccc3)c2C)C1	100 nM
C[C@@H](c1ccccc1)n1c(-c2cccc(/C=C/C(=O)NO)c2)nc2ccccc21	63 nM
CN1CCCC(n2c(-c3cccc(/C=C/C(=O)NO)c3)nc3ccccc32)C1 (racemic)	79 nM
O=C(/C=C/c1cccc(-c2nc3ccccc3n2CCCc2ccccc2)c1)NO	20 nM
O=C(/C=C/c1cccc(-c2nc3ccccc3n2CCN2CCOCC2)c1)NO	160 nM
Cc1c(-c2ccccc2)nc(-c2cccc(/C=C/C(=O)NO)c2)n1CCc1ccccc1	63 nM
COc1ccc(-n2c(-c3cccc(/C=C/C(=O)NO)c3)nc3ccccc32)cc1	63 nM
C[C@H](c1ccccc1)n1c(-c2cccc(/C=C/C(=O)NO)c2)nc2ccccc21	40 nM
CCN1CCCC(n2c(-c3cccc(/C=C/C(=O)NO)c3)nc3ccccc32)C1 (racemic)	79 nM
Cc1c(-c2ccccc2)nc(-c2cccc(/C=C/C(=O)NO)c2)n1CCN1CCOCC1	63 nM
Cc1c(-c2ccccc2)nc(-c2cccc(/C=C/C(=O)NO)c2)n1[C@@H]1CCCN(C(C)C)C1	79 nM
Cc1nc(Cc2ccccc2)n(CCc2ccccc2)c1-c1cccc(/C=C/C(=O)NO)c1	63 nM
CCN1CCC[C@@H](n2c(-c3ccccc3)nc(C)c2-c2cccc(/C=C/C(=O)NO)c2)C1	630 nM

test system: A549; test: Cytotoxicity against human A549 cells assessed as NADH level after 72 hrs by MTS cells; assay type: functional, cell-based; details: A549, 72 h; procedure, shortened: as §1

SMILES	EC50
Cc1nc(-c2cccc(/C=C/C(=O)NO)c2)n([C@@H]2CCCN(C)C2)c1-c1ccccc1	400 nM
O=C(/C=C/c1cccc(-c2nc3ccccc3n2CCN2CCCC2)c1)NO	3100 nM
CCN1CCC[C@@H](n2c(-c3cccc(/C=C/C(=O)NO)c3)nc(-c3ccccc3)c2C)C1	300 nM
C[C@@H](c1ccccc1)n1c(-c2cccc(/C=C/C(=O)NO)c2)nc2ccccc21	31000 nM
CN1CCCC(n2c(-c3cccc(/C=C/C(=O)NO)c3)nc3ccccc32)C1 (racemic)	500 nM
O=C(/C=C/c1cccc(-c2nc3ccccc3n2CCCc2ccccc2)c1)NO	12000 nM
O=C(/C=C/c1cccc(-c2nc3ccccc3n2CCN2CCOCC2)c1)NO	25000 nM
Cc1c(-c2ccccc2)nc(-c2cccc(/C=C/C(=O)NO)c2)n1CCc1ccccc1	800 nM
COc1ccc(-n2c(-c3cccc(/C=C/C(=O)NO)c3)nc3ccccc32)cc1	4000 nM
C[C@H](c1ccccc1)n1c(-c2cccc(/C=C/C(=O)NO)c2)nc2ccccc21	16000 nM
CCN1CCCC(n2c(-c3cccc(/C=C/C(=O)NO)c3)nc3ccccc32)C1 (racemic)	500 nM
Cc1c(-c2ccccc2)nc(-c2cccc(/C=C/C(=O)NO)c2)n1CCN1CCOCC1	6300 nM
Cc1c(-c2ccccc2)nc(-c2cccc(/C=C/C(=O)NO)c2)n1[C@@H]1CCCN(C(C)C)C1	500 nM

test system: HL-60; test: Cytotoxicity against human HL60 cells assessed as NADH level after 72 hrs by MTS cells; assay type: functional, cell-based; details: HL-60, 72 h; procedure, shortened: as §1

SMILES	EC50
Cc1nc(-c2cccc(/C=C/C(=O)NO)c2)n([C@@H]2CCCN(C)C2)c1-c1ccccc1	30 nM
O=C(/C=C/c1cccc(-c2nc3ccccc3n2CCN2CCCC2)c1)NO	500 nM
CCN1CCC[C@@H](n2c(-c3cccc(/C=C/C(=O)NO)c3)nc(-c3ccccc3)c2C)C1	30 nM
C[C@@H](c1ccccc1)n1c(-c2cccc(/C=C/C(=O)NO)c2)nc2ccccc21	3100 nM
CN1CCCC(n2c(-c3cccc(/C=C/C(=O)NO)c3)nc3ccccc32)C1 (racemic)	80 nM
O=C(/C=C/c1cccc(-c2nc3ccccc3n2CCCc2ccccc2)c1)NO	1200 nM
O=C(/C=C/c1cccc(-c2nc3ccccc3n2CCN2CCOCC2)c1)NO	1200 nM
Cc1c(-c2ccccc2)nc(-c2cccc(/C=C/C(=O)NO)c2)n1CCc1ccccc1	200 nM
COc1ccc(-n2c(-c3cccc(/C=C/C(=O)NO)c3)nc3ccccc32)cc1	500 nM
C[C@H](c1ccccc1)n1c(-c2cccc(/C=C/C(=O)NO)c2)nc2ccccc21	3100 nM
CCN1CCCC(n2c(-c3cccc(/C=C/C(=O)NO)c3)nc3ccccc32)C1 (racemic)	60 nM
Cc1c(-c2ccccc2)nc(-c2cccc(/C=C/C(=O)NO)c2)n1CCN1CCOCC1	300 nM
Cc1c(-c2ccccc2)nc(-c2cccc(/C=C/C(=O)NO)c2)n1[C@@H]1CCCN(C(C)C)C1	40 nM

target: T2, Histone deacetylase 8 (Homo sapiens, UniProt Q9BY41); test: Inhibition of human recombinant HDAC8; details: not given
T2 sequence (Q9BY41 whole entry): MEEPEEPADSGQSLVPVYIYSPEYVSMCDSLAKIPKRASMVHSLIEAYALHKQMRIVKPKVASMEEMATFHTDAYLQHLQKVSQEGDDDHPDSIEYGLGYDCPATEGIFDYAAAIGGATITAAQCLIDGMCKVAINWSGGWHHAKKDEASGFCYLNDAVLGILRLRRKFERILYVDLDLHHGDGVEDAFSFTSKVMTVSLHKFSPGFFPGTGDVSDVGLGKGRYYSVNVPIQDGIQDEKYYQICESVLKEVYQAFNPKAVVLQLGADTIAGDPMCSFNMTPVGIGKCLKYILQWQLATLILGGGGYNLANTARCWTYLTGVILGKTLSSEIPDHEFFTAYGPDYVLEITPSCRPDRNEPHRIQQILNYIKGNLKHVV

SMILES	IC50
Cc1nc(C)n(CCc2ccccc2)c1-c1cccc(/C=C/C(=O)NO)c1	100 nM
Cc1nc(-c2cccc(/C=C/C(=O)NO)c2)n([C@@H]2CCCN(C)C2)c1-c1ccccc1	100 nM
Cc1nc(-c2ccccc2)n(CCc2ccccc2)c1-c1cccc(/C=C/C(=O)NO)c1	50 nM
CCN1CCC[C@@H](n2c(Cc3ccccc3)nc(C)c2-c2cccc(/C=C/C(=O)NO)c2)C1	100 nM
O=C(/C=C/c1cccc(-c2nc3ccccc3n2CCN2CCCC2)c1)NO	63 nM
CCN1CCC[C@@H](n2c(-c3cccc(/C=C/C(=O)NO)c3)nc(-c3ccccc3)c2C)C1	31 nM
C[C@@H](c1ccccc1)n1c(-c2cccc(/C=C/C(=O)NO)c2)nc2ccccc21	16 nM
CN1CCCC(n2c(-c3cccc(/C=C/C(=O)NO)c3)nc3ccccc32)C1 (racemic)	160 nM
O=C(/C=C/c1cccc(-c2nc3ccccc3n2CCCc2ccccc2)c1)NO	25 nM
O=C(/C=C/c1cccc(-c2nc3ccccc3n2CCN2CCOCC2)c1)NO	400 nM
Cc1c(-c2ccccc2)nc(-c2cccc(/C=C/C(=O)NO)c2)n1CCc1ccccc1	20 nM
COc1ccc(-n2c(-c3cccc(/C=C/C(=O)NO)c3)nc3ccccc32)cc1	63 nM
C[C@H](c1ccccc1)n1c(-c2cccc(/C=C/C(=O)NO)c2)nc2ccccc21	20 nM
CCN1CCCC(n2c(-c3cccc(/C=C/C(=O)NO)c3)nc3ccccc32)C1 (racemic)	120 nM
Cc1c(-c2ccccc2)nc(-c2cccc(/C=C/C(=O)NO)c2)n1CCN1CCOCC1	79 nM
Cc1c(-c2ccccc2)nc(-c2cccc(/C=C/C(=O)NO)c2)n1[C@@H]1CCCN(C(C)C)C1	31 nM
Cc1nc(Cc2ccccc2)n(CCc2ccccc2)c1-c1cccc(/C=C/C(=O)NO)c1	63 nM
CCN1CCC[C@@H](n2c(-c3ccccc3)nc(C)c2-c2cccc(/C=C/C(=O)NO)c2)C1	400 nM
